Measured values pooled from the literature.
Each line is one published result; the experiments were not run side by side.
Target: Ephrin type-A receptor 2 (EPHA2, Homo sapiens, UniProt P29317)
Sequence (P29317 613-875, limits assumed, as in one of the studies): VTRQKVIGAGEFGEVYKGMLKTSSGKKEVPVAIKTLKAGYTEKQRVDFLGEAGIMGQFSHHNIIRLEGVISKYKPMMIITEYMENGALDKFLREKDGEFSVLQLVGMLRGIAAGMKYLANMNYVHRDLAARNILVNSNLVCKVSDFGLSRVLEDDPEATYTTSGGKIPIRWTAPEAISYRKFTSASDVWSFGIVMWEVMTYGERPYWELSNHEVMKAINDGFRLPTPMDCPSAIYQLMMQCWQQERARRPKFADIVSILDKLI

CSc1nc(C)c(-c2ccnc(Nc3ccc(N4CCOCC4)cc3)c2)[nH]1
inhibition (cell-free assay, inhibitor; 10 µM): 17.1%

COc1cc(Nc2cnc(C#N)c(O[C@H](C)CN(C)C)n2)ncc1-c1cnn(C)c1
remaining activity (enzyme activity, inhibitor, radiometric; 10 µM): 24%

Cc1ccc(C(=O)Nc2ccc(CN3CCN(C)CC3)c(C(F)(F)F)c2)cc1C#Cc1cnc2cccnn12
remaining signal (cell-free assay; 23.5 nM): 8.9%

Cc1cc(NC(=O)c2cccc3cc(-c4cccc5[nH]nc(N)c45)ccc23)ccc1F
activity vs control (enzyme activity, inhibitor; 0.1 µM): 103%

C#Cc1cccc(Nc2ncnc3cc(OCCOC)c(OCCOC)cc23)c1
remaining signal (cell-free assay; 0.5 µM): 91.3%

Cc1sc(C(=O)NC2COC2)cc1-n1cc(NC(=O)Nc2c(F)cccc2Cl)cn1
remaining activity (enzyme activity, inhibitor; 10 µM): 102%

N#CCCc1ccc2c(c1)-c1[nH]c3ccc([N+](=O)[O-])cc3c1CC(=O)N2
remaining signal (cell-free assay; 0.5 µM): 93.6%

CCc1ccccc1C(=O)Nc1n[nH]c2c(C)c(F)c(C3C(C#N)=C(C)N(C)C(C)=C3C#N)cc12
remaining binding (cell-free assay, competition with immobilised ligand; 1 µM): 61%

O=C1Nc2ccc(Cl)cc2C1=Cc1cc(Cl)c(O)c(Cl)c1
remaining signal (cell-free assay; 0.5 µM): 95%

CCN(CC)CCNC(=O)c1c(C)[nH]c(/C=C2\C(=O)Nc3ccc(F)cc32)c1C
inhibition (enzyme activity, inhibitor; 0.3 µM): -12%

COc1cc2ncnc(Nc3ccc(Oc4ccccc4)cc3C)c2cc1OC
inhibition (enzyme activity, inhibitor; 1 µM): 2%

COc1cc(Cl)c(C(=O)N[C@@H](CN[C@H]2CC[C@@H](N)CC2)Cc2ccc(C#N)cc2)cc1-c1ccc(CN[C@H](C)c2ccc(C)cc2)o1
remaining activity (enzyme activity, inhibitor; 1 µM): 93%

Cc1cnc(NC2CCOCC2)nc1-n1cnc(C(=O)NC(CN)c2cc(F)cc(Cl)c2)c1 (stereo not drawn)
remaining activity (enzyme activity, inhibitor, radiometric; 1 µM): 101%

CC/C(=N\NC(=O)NCc1cccc(O)c1)c1ccc(O)c(C)c1O
inhibition (enzyme activity, inhibitor; 0.1 µM): 3.9%

Cc1ccc(Nc2nccc(N(C)c3ccc4c(C)n(C)nc4c3)n2)cc1S(N)(=O)=O
inhibition (enzyme activity, inhibitor; 10 µM): 43%

CN(c1ccnc(CNc2nc(Nc3ccc4c(c3)CC(=O)N4)ncc2C(F)(F)F)n1)S(C)(=O)=O
remaining binding (cell-free assay, competition with immobilised ligand; 1 µM): 80%

CNC(=O)c1cc(Oc2ccc(NC(=O)Nc3ccc(Cl)c(C(F)(F)F)c3)cc2)ccn1
inhibition (enzyme activity, inhibitor; 10 µM): 96%

CS(=O)(=O)Nc1cccc(-c2csc(NC(=O)CSc3nc4nccnc4c(=O)n3CCc3ccccc3)n2)c1
inhibition (enzyme activity, inhibitor; 10 µM): 9%

O=C(Nc1cnc(Oc2ccc(F)cc2)nc1)N1CCc2ncccc2[C@@H]1c1ccc(F)cc1
remaining binding (cell-free assay, competition with immobilised ligand; 1 µM): 99%

CNC(=O)c1cc2c(Oc3ccc(NC(=O)C4(C(=O)Nc5ccc(F)cc5)CC4)cc3)ccnc2cc1OC
inhibition (enzyme activity, inhibitor, radiometric; 1 µM): 96%

CNCc1ccccc1-c1csc([C@H](C)Nc2nc(C)nc3cc(OC)c(OC)cc23)c1
remaining binding (cell-free assay, competition with immobilised ligand; 1 µM): 80%

FC(F)c1nc2ccccc2n1-c1nc(N2CCOCC2)nc(N2CCOCC2)n1
remaining activity (enzyme activity, inhibitor; 10 µM): 106%

Cc1nccc(COC(=O)N2C[C@@H]3[C@@H](CNC(=O)c4ccc5[nH]nnc5c4)[C@@H]3C2)n1
remaining binding (cell-free assay, competition with immobilised ligand; 1 µM): 92%

Cc1ccc(C(=O)NCc2ccsc2)cc1C#Cc1cn(C(C)C)c2ncnc(N)c12
activity vs control (enzyme activity, inhibitor; 1 µM): 2%

O=C(N1CCS(=O)(=O)CC1)N1C[C@H](c2ccc(OC(F)(F)F)cc2)C[C@H](c2nc(C3CC3)no2)C1
remaining binding (cell-free assay, competition with immobilised ligand; 1 µM): 100%

COc1cc(/C=C/C(=O)CC(=O)/C=C/c2ccc(O)c(OC)c2)ccc1O
activity vs control (enzyme activity, inhibitor; 1 µM): 104%

O=C(NC[C@@H]1[C@H]2CN(C(=O)OCc3cc(C(F)(F)F)cc(C(F)(F)F)c3)C[C@@H]12)c1ccc2[nH]nnc2c1
remaining binding (cell-free assay, competition with immobilised ligand; 1 µM): 79%

CC(C)(C)c1nc2c(s1)c1nc(N)ncc1c1ccc(NS(=O)(=O)c3c(F)cccc3F)c(F)c12
remaining activity (enzyme activity, inhibitor, radiometric; 1 µM): 109%

N#CC1(c2ccccn2)CCN(Cc2cc(C(=O)N3CCCC3)c(=O)n3ccccc23)CC1
remaining binding (cell-free assay, competition with immobilised ligand; 1 µM): 86%

Nc1nc(NC2CCCCC2)sc1C(=O)c1ccccc1
remaining activity (enzyme activity, inhibitor; 10 µM): 110%
